Test results published in ChEMBL document CHEMBL1126131, “6-Alkyl-12-formylindolo[2,1-a]isoquinolines. Syntheses, estrogen receptor binding affinities, and stereospecific cytostatic activity” (1992).
“And” between values parts separate entries of the source, which are not always exact repeats. Equal entries are not always repeated.

Legend:
[1] = target: T1, Estrogen receptor (Mus musculus) (UniProt O08537+P19785); experiment: Percent inhibition of estrone-stimulated uterotrophic effect in mice at 50 ug dose; assay type: functional
In short: (§1)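 Antiuterotrophic test in immature female NMRI mice (20 days old). Estrone 0.4 μg was co-injected with the compound in olive oil, sc daily for three days. Uterine dry weight per body weight was read 24 h after the last dose. Inhibition (%) = 100 − [(W_S,T − W_V)/(W_S − W_V) × 100], where W_V is the vehicle control.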

[2] = target: T1, Estrogen receptor (Mus musculus); experiment: Anti-uterotrophic effect in mice as uterine weight(mg) relative to body weight(g) at 10 ug dose; assay type: functional
In short: (§2)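 Immature female NMRI mice, 20 days old, groups of six to ten; compound plus standard estrone 0.4 μg in olive oil (100 μL/animal) given sc on three consecutive days. Killed 24 h after last injection; uteri fixed in Bouin solution 2 h, dried at 100 °C for 18 h, weighed. Relative weight = uterine dry weight (mg)/body weight (g) × 100; mean of 6 animals ± SD.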

[3] = target: T1, Estrogen receptor (Mus musculus); experiment: Percent inhibition of estrone-stimulated uterotrophic effect in mice at 250 ug dose; assay type: functional; in short: as §1
MDA-MB-231 [4] = experiment: Inhibition of hormone-independent MDA-MB 231 mammary tumor cell proliferation at 1*10e-5 M; assay type: functional, Homo sapiens
In short: (§3)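 MDA-MB 231 cells were grown in McCoy 5a medium with 10% NCS and were pre-grown 3 d in microplates before drug medium was added (controls 0.1% DMF). After 2 days of incubation, wells were fixed with 1% glutaraldehyde, stained with 0.02% crystal violet, and read by optical density. T/C (%) was corrected for initial density (vinblastine 10^-7 M). 16 replicates ± SD.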

[5] = target: T1, Estrogen receptor (Mus musculus); experiment: Percent inhibition of estrone-stimulated uterotrophic effect in mice at 10 ug dose; assay type: functional; in short: as §1
MDA-MB-231 [6] = experiment: Inhibition of hormone-independent MDA-MB 231 mammary tumor cell proliferation at 5*10e-6 M; assay type: functional, Homo sapiens; in short: as §3
[7] = target: T1, Estrogen receptor (Mus musculus); experiment: Uterotrophic effect in mice as uterine weight(mg) relative to body weight(g) at 50 ug dose; assay type: functional, tissue-based
In short: (§4)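 Uterotrophic test: 20-day-old immature female NMRI mice, six to ten per group, received compound alone in olive oil (100 μL/animal) sc on three consecutive days; controls received vehicle. After 24 h, uteri were Bouin-fixed 2 h and dried 18 h at 100 °C. Uterine dry weight (mg)/body weight (g) × 100; mean of 6 ± SD.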

[8] = target: T1, Estrogen receptor (Mus musculus); experiment: Uterotrophic effect in mice as uterine weight(mg) relative to body weight(g) at 10 ug dose; assay type: functional, tissue-based; in short: as §4
[9] = target: T1, Estrogen receptor (Mus musculus); experiment: Uterotrophic effect in mice as uterine weight(mg) relative to body weight(g) at 2 ug dose; assay type: functional, tissue-based; in short: as §4
MCF7 [10] = experiment: Inhibition of hormone-sensitive MCF-7 mammary tumor cell proliferation at 1*10e-5 M; assay type: functional, Homo sapiens
In short: (§5)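 MCF-7 cells were grown in modified improved MEM with 10% newborn calf serum at 37 °C and 5% CO2, plated in 96-well plates for 3 d, then given drug medium (controls 0.1% DMF). After 3 days, cells were glutaraldehyde-fixed and crystal violet-stained; T/C = test/control optical density, corrected for initial density (vinblastine 10^-7 M). 16 replicates ± SD.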

[11] = target: T1, Estrogen receptor (Mus musculus); experiment: Anti-uterotrophic effect in mice as uterine weight(mg) relative to body weight(g) at 50 ug dose; assay type: functional; in short: as §2
MDA-MB-231 [12] = experiment: Inhibition of hormone-independent MDA-MB 231 mammary tumor cell proliferation at 1*10e-6 M; assay type: functional, Homo sapiens; in short: as §3
MCF7 [13] = experiment: Inhibition of hormone-sensitive MCF-7 mammary tumor cell proliferation at 1*10e-7 M; assay type: functional, Homo sapiens; in short: as §5
MCF7 [14] = experiment: Inhibition of hormone-sensitive MCF-7 mammary tumor cell proliferation at 1*10e-6 M; assay type: functional, Homo sapiens; in short: as §5
[15] = target: T1, Estrogen receptor (Mus musculus); experiment: Anti-uterotrophic effect in mice as uterine weight(mg) relative to body weight(g) at 2 ug dose; assay type: functional; in short: as §2
[16] = target: Estrogen receptor (Bos taurus) (UniProt Q9XSB5+P49884); experiment: Relative binding affinity for calf uterine estrogen receptor compared to 17-beta-estradiol (E2); assay type: protein assay
In short: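 Competitive binding in calf uterine cytosol (final protein 3 mg/mL) in Tris-EDTA-NaN3 buffer, pH 7.5. 5 nM [3H]17β-estradiol plus competitor at 10^-9 to 10^-5 M, 18 h at 4 °C. Free ligand removed with dextran-coated charcoal (90 min, 4 °C). Nonspecific binding from 4 μM estradiol. RBA = ratio of estradiol to test molar concentrations giving 50% displacement × 100.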

MDA-MB-231 [17] = experiment: Inhibition of hormone-independent MDA-MB 231 mammary tumor cell proliferation at 1*10e-7 M; assay type: functional, Homo sapiens; in short: as §3
[18] = target: T1, Estrogen receptor (Mus musculus); experiment: Anti-uterotrophic effect in mice as uterine weight(mg) relative to body weight(g) at 250 ug dose; assay type: functional; in short: as §2
MCF7 [19] = experiment: Inhibition of hormone-sensitive MCF-7 mammary tumor cell proliferation at 5*10e-6 M; assay type: functional, Homo sapiens; in short: as §5
[20] = target: T1, Estrogen receptor (Mus musculus); experiment: Percent inhibition of estrone-stimulated uterotrophic effect in mice at 2 ug dose; assay type: functional; in short: as §1
[21] = target: T1, Estrogen receptor (Mus musculus); experiment: Uterotrophic effect in mice as uterine weight(mg) relative to body weight(g) at 250 ug dose; assay type: functional, tissue-based; in short: as §4

T1 sequence (O08537 whole entry, looked up): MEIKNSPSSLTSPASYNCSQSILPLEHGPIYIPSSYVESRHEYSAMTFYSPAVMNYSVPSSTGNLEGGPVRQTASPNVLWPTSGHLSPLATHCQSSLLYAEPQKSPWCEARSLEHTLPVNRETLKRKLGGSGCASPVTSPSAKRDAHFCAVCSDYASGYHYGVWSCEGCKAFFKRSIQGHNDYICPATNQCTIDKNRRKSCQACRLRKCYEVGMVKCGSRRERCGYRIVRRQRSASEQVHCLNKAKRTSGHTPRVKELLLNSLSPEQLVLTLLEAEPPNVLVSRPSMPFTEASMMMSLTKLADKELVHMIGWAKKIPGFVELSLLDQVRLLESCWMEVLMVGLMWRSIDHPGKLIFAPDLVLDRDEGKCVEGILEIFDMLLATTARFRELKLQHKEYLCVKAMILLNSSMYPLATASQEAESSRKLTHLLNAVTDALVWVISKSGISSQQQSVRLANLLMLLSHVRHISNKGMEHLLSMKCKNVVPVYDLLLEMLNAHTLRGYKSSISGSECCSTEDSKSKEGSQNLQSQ
T1 sequence (P19785 whole entry, looked up): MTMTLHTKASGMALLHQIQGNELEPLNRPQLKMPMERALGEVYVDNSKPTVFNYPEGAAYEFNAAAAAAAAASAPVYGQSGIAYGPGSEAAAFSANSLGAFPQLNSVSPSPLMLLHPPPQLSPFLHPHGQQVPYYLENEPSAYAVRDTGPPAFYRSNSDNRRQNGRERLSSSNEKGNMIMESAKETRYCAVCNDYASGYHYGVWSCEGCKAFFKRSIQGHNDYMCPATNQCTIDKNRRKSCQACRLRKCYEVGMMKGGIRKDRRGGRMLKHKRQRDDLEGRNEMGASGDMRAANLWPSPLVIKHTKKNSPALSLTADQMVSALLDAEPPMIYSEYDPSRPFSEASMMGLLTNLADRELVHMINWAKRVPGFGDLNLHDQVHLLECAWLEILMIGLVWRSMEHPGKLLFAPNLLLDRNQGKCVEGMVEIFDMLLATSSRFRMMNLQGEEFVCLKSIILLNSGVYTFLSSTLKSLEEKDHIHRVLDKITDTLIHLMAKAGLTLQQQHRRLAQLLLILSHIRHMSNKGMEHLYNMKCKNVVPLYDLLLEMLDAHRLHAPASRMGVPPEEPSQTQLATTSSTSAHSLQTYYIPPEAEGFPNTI

| Structure (SMILES) | inhibition [1] | Relative uterus weight [2] | inhibition [3] | T/C (MDA-MB-231 [4]) | inhibition [5] | T/C (MDA-MB-231 [6]) | Relative uterus weight [8] | Relative uterus weight [9] | T/C (MCF7 [10]) | Relative uterus weight [11] | T/C (MDA-MB-231 [12]) | T/C (MCF7 [13]) | T/C (MCF7 [14]) | Relative uterus weight [15] | relative binding affinity (RBA) [16] | T/C (MDA-MB-231 [17]) | Relative uterus weight [18] | T/C (MCF7 [19]) | inhibition [20] | Relative uterus weight [21] | also measured |
| --- | --- | --- | --- | --- | --- | --- | --- | --- | --- | --- | --- | --- | --- | --- | --- | --- | --- | --- | --- | --- | --- |
| CCCCCC1Cc2cc(OC(C)=O)ccc2-c2c(C=O)c3ccc(OC(C)=O)cc3n21 (stereo not drawn) | 52% | 46.4 | 38% | 27% | 25% | 70% | 16.6 | 16.4 | 0% | 35.6 | 105% | 101% | 90% | 49 | 0.6 | 118% | 41.2 | 0% | 19% | 19.5 | Relative uterus weight [7]: 15.8 |
| CCCCCC1Cc2cc(OC(C)=O)ccc2-c2c(C=O)c3cc(OC(C)=O)ccc3n21 (stereo not drawn) | 24% | 51 | 8% | 47% | 14% | 80% | 16 | 17.9 | 37% | 47.1 | 100% | 102% | 94% | 57.3 | 1.9 | 105% | 53.8 | 77% | 0% | 22.5 | Relative uterus weight [7]: 20.2 |
| CCC1Cc2cc(OC(C)=O)ccc2-c2c(C=O)c3ccc(OC(C)=O)cc3n21 (stereo not drawn) | 27% | 49 | 38% | 10% | 14% | 34% | 17.7 | 15.9 | 0% | 44.2 | 92% | 89% | 83% | 47.9 | 1.3 | 101% | 40.2 | 2% | 17% | 22.8 | Relative uterus weight [7]: 18.2 |
| CC/C(=C(\c1ccccc1)c1ccc(OCCN(C)C)cc1)c1ccccc1 [TAMOXIFEN] |  |  |  |  |  |  |  |  | 18% |  |  | 85% | 57% |  |  |  |  | 43% |  |  |  |
| CCCC1Cc2cc(OC(C)=O)ccc2-c2c(C=O)c3ccc(OC(C)=O)cc3n21 (stereo not drawn) | 35% | 38.4 and 16.9 | 65% | 14% | 41% | 15% | 17.1 | 20.4 | 0% | 40.7 | 31% | 71% | 1% | 39.4 | 0.5 | 100% | 29.5 | 0% | 39% | 17.4 |  |
| CCCCC1Cc2cc(OC(C)=O)ccc2-c2c(C=O)c3cc(OC(C)=O)ccc3n21 (stereo not drawn) | 18% | 48.2 | 50% | 12% | 17% | 12% | 18.6 | 20.2 | 0% | 47.8 | 73% | 81% | 12% | 46.7 | 2.1 | 116% | 34.3 | 0% | 20% | 25.5 | Relative uterus weight [7]: 9.1 |
| CCC1Cc2cc(OC(C)=O)ccc2-c2c(C=O)c3cc(OC(C)=O)ccc3n21 (stereo not drawn) | 74% | 46.1 | 80% | 52% | 22% | 86% | 17.2 | 18.2 | 12% | 27 | 111% | 85% | 91% | 45.3 | 3.3 | 106% | 24.6 | 43% | 25% | 41.8 | Relative uterus weight [7]: 20.5 |
| CC(=O)Oc1ccc2c(c1)CC(C)n1c-2c(C=O)c2ccc(OC(C)=O)cc21 (stereo not drawn) | 30% | 48.5 | 38% | 45% | 14% | 79% | 18.2 | 19.6 | 1% | 42.6 | 112% | 97% | 106% | 45.3 | 1.7 | 109% | 39.7 | 36% | 20% | 19.9 | Relative uterus weight [7]: 18.2 |
| CCCCC1Cc2cc(OC(C)=O)ccc2-c2c(C=O)c3ccc(OC(C)=O)cc3n21 (stereo not drawn) | 8% | 46.7 | 19% | 16% | 20% | 24% | 13.7 | 16.7 | 0% | 51.8 | 30% | 66% | 0% | 52.8 | 0.7 | 104% | 47.5 | 0% | 6% | 10.6 | Relative uterus weight [7]: 12.3 |
| CCCC1Cc2cc(OC(C)=O)ccc2-c2c(C=O)c3cc(OC(C)=O)ccc3n21 (stereo not drawn) | 26% | 41.1 | 28% | 9% | 20% | 43% | 21.1 | 16.9 | 0% | 39.2 | 106% | 99% | 86% | 38.8 | 2.6 | 109% | 38.5 | 9% | 27% | 32.9 | Relative uterus weight [7]: 24.9 |
| CC(=O)Oc1ccc2c(c1)CC(C)n1c-2c(C=O)c2cc(OC(C)=O)ccc21 (stereo not drawn) | 49% | 42.8 | 32% | 61% | 36% | 94% | 18.2 | 14.8 | 23% | 36.5 | 104% | 93% | 94% | 60.5 | 3.9 | 109% | 44.4 | 54% | 0% | 43.2 | Relative uterus weight [7]: 24.6 |
